In article PMC4684727 (Antiviral research, 2015):
In brackets after ≈: the same amount, converted by molar mass.

Legend:
[1] = Rat liver microsomal stability; assay type: in vitro ADME; details: for Microsomal t1/2: rat liver microsomes, 37°C, NADPH
[2] = Aqueous solubility; assay type: physicochemical
[3] = tested on: HCV life cycle; assay type: cell-based, Hepatitis C virus; details: designated from HCVsc, HCVpp and HCV replicon inhibition (>50% = significant)
[4] = tested on: human tyrosyl-DNA phosphodiesterase 1; details: cited from earlier work; for inhibitory activity of human tyrosyl-DNA phosphodiesterase 1: ref AID 686978
[5] = tested on: HCV-WT (wild-type HCVcc) in Huh7.5.1 cells; experiment: 2-part HCV-WT infection assay with HCV core immunofluorescence staining; assay type: cell-based, Hepatitis C virus; details: for higher potency at part-2 compared to part-1: HCV-WT 2-part infection assay
In short: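 Huh7.5.1 cells (3,000/well) were infected with wild-type J6/JFH1 HCVcc at 0.05 moi, with test compound added at infection in 1:3 serial dilutions from 30 μM (part 1). After 48 h, the media were moved onto fresh Huh7.5.1 cells (part 2) and infected for 48 h. Cells were stained with anti-core 6G7 mAb, an Alexa Fluor 488 secondary and Hoechst, then imaged. Core-positive cell percentages were normalized to DMSO and plotted as concentration-response curves.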

[6] = tested on: HCV-Cre in Huh7.5.1LoxPGluc cells; experiment: HCV-Cre/LoxPGluc cell-based HCV infection qHTS assay; parameters: species or system Hepatitis C virus; details: primary screen, luciferase 48 h
In short: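 Huh7.5.1LoxPGluc cells carry a Cre-activated Gaussia luciferase and are kept in DMEM with 10% FBS at 37 °C and 5% CO2. Cells (750/well) were plated overnight, then given test compound and HCV-Cre at ~0.05 m.o.i. Five plates were run: DMSO plus 0.34, 1.7, 8.5 and 42 μM. Luciferase was read at 48 h. Responses were normalized to 10 μM cyclosporin A (100%) and DMSO (0%), and EC50 was fitted by nonlinear regression.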

[7] = tested on: respiratory syncytial virus (RSV); details: ref AID: 2410; cited from earlier work
[8] = tested on: HIV; details: ref AID:651610; cited from earlier work
[9] = tested on: ELG1-dependent DNA repair; details: PubChem / in-house qHTS cross-activity, AID not given; cited from earlier work
[10] = tested on: miRNAs; details: D4 and its derivatives; ref AID: 2289; cited from earlier work
[11] = tested on: posterior segregation family member (pos-1) binding to mex-3-RNA; details: ref PubChem AID: 1964; cited from earlier work
[12] = tested on: 5′UTR stem-loop driven prion protein mRNA translation in H4 neuroglioblastoma cells; details: D4 and its derivatives, ref AID: 1814; cited from earlier work
[13] = tested on: HCVsc; experiment: HCV single-cycle infection assay; assay type: cell-based, Hepatitis C virus; details: significant = more than 50% decrease
In short: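 Single-round defective HCV particles were made by replicon trans-packaging. These particles infect and replicate but cannot assemble new virions. Luciferase signal was read 48 h after compound treatment, with cyclosporin A as positive control.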

[14] = tested on: DNA polymerase ETA; details: ref AID 588591; cited from earlier work
[15] = tested on: assembly of the perinucleolar compartement; details: ref AID 2427; cited from earlier work
[16] = tested on: HCVpp-1a; assay type: cell-based, Hepatitis C virus
[17] = tested on: human M1 muscarinic receptor; details: ref AID: 624040; cited from earlier work
[18] = tested on: D1 dopamine receptor; details: ref AID: 504660; cited from earlier work
[19] = Permeability; assay type: physicochemical

**Q.** For COc1ccc(CN2CCC(N(CCc3ccccc3)Cc3ccccc3)CC2)c(OC)c1.O=C(O)C(=O)O [MLS000662842-01], which “Microsomal t1/2” value [1] is on record?
**A.** The value was 2.3 m.

**Q.** What about the “half-life (t1/2) in rat microsomes” value [1] of the same molecule?
**A.** The value was 2.3 min.

**Q.** And the Solubility [2]?
**A.** The Solubility was 49.3 µg/mL.

**Q.** What about the Life cycle stage [3] of the same molecule?
**A.** Its Life cycle stage is “Assembly/secretion”.

**Q.** For COC(=O)C1=C(c2ccc(-c3ccccc3)c(F)c2)C[C@@H]2CC[C@H]1N2C(=O)NCc1cccc2ccccc12 [D1], which “inhibitory activity of human tyrosyl-DNA phosphodiesterase 1” value [4] is on record?
**A.** Its value is “showed inhibitory activity”.

**Q.** Which “higher potency at part-2 compared to part-1” value [5] does the source give for Cc1cc(SCC(=O)c2ccccc2)n2ncc(-c3ccccc3)c2n1 [MLS000763045-01] here?
**A.** The value was 10–50 fold.

**Q.** For O=C(Nc1ccc(S(=O)(=O)Nc2ccccc2)cc1)c1ccc(CN2CCOCC2)cc1 [MLS000714550], which “inhibition of HCV core-positive cells, part-1 versus part-2” value ([5]; compounds 1:3 dilutions from 30 μM, 48 h per part) is on record?
**A.** Its value is “decreased similarly in both parts”.

**Q.** For Cc1ccccc1-c1nc(CN2CCC(C(=O)NCCC3=CCCCC3)CC2)c(C)o1 [MLS000095191-01], which EC50 [6] is on record?
**A.** The EC50 was 6.31 µM.

**Q.** For Cc1c(NC(=O)c2cc3c(s2)-c2ccccc2OC3)cccc1[N+](=O)[O-] [D5], which “inhibitory activity against human TDP1” value ([4]; PubChem / in-house qHTS cross-activity, AID not given) is on record?
**A.** Its value is “showed inhibitory activities”.

**Q.** And the “inhibition of RSV” value [7]?
**A.** The value was “inhibitor”.

**Q.** And the “inhibition of HIV” value [8]?
**A.** The value was “inhibitor”.

**Q.** And the “inhibitory activity against ELG1-dependent DNA repair” value [9]?
**A.** Its value is “showed inhibitory activities”.

**Q.** For CCC1CCCCN1CCCNC(=O)c1ccc2c(=O)n(CCOC)c(=O)[nH]c2c1 (centres unmarked) [MLS000948314-01], which EC50 [6] is on record?
**A.** Its EC50 is > 100 µM.

**Q.** For Cc1oc(-c2ccc(Cl)cc2)nc1CN1CCC(C(=O)NCCCN2CCCC2=O)CC1 [MLS000878431-01], which EC50 [6] is on record?
**A.** Its EC50 is 22.4 µM.

**Q.** What does the source list for CCNC(=S)/N=C(\N)Nc1nc(C)c2cc(C)ccc2n1 [D4]?
**A.** modulation of miRNAs [10]: potent modulators; targeting pos-1 binding to mex-3-RNA [11]: targets; activation of 5′UTR stem-loop driven prion protein mRNA translation [12]: activators

**Q.** With CC1CCCCN1CCCNC(=O)c1ccc2c(=O)n(CCc3ccccc3)c(=O)[nH]c2c1 (centres unmarked) [MLS000519917-01] as the molecule, how does the EC50 [6] read?
**A.** The EC50 was 3.98 µM.

**Q.** With CC(NC(=O)c1cc2c(=O)n3ccccc3nc2n(CC2CCCO2)c1=N)c1ccccc1 (centres unmarked) [MLS001217747-01] as the molecule, how does the Life cycle stage [3] read?
**A.** The Life cycle stage was “entry inhibitors”.

**Q.** What about the “inhibition in HCVsc assay” value [13] of the same molecule?
**A.** Its value is “significant inhibition”.

**Q.** For Cn1c(=O)c2c(nc(SCC(=O)NCc3ccc4c(c3)OCO4)n2Cc2ccc(Cl)cc2)n(C)c1=O [D3], which “inhibition of DNA polymerase ETA” value [14] is on record?
**A.** Its value is “inhibitor”.

**Q.** What about the “inhibition of assembly of the perinucleolar compartement” value [15] of the same molecule?
**A.** The value was “inhibited the assembly”.

**Q.** With Cc1ccccc1-c1nc(CN2CCC(C(=O)NCc3cccnc3)CC2)c(C)o1 [MLS000095186-01] as the molecule, how does the EC50 [6] read?
**A.** The EC50 was 5.01 µM.

**Q.** With N=c1c(C(=O)NCc2ccc3c(c2)OCO3)cc2c(=O)n3ccccc3nc2n1Cc1cccnc1 [MLS000040412-01] as the molecule, how does the Life cycle stage [3] read?
**A.** The Life cycle stage was “entry inhibitors”.

**Q.** And the “inhibition in HCVsc assay” value [13]?
**A.** The value was “significant inhibition”.

**Q.** What about the “inhibition in HCVpp assay” value [16] of the same molecule?
**A.** The value was “less than 50%”.

**Q.** With CCCCCn1c(=O)[nH]c2cc(C(=O)NC3CCN(Cc4ccccc4)CC3)ccc2c1=O [MLS000519908-01] as the molecule, how does the EC50 [6] read?
**A.** The EC50 was > 100 µM.

**Q.** For CCCCCn1c(=O)[nH]c2cc(C(=O)NCCN3CCCCC3C)ccc2c1=O (centres unmarked) [MLS000948325-01], which EC50 [6] is on record?
**A.** The EC50 was 22.4 µM.

**Q.** Which EC50 [6] does the source give for Cc1oc(-c2ccc(Cl)cc2)nc1CN1CCCC(C(=O)NCCCN2CCCC2=O)C1 (centres unmarked) [MLS000117605-01] here?
**A.** Its EC50 is 11.2 µM.

**Q.** For CC1CCN(CCCNC(=O)c2ccc3c(=O)n(CCc4ccccc4)c(=O)[nH]c3c2)CC1 [MLS000519916-01], which EC50 [6] is on record?
**A.** Its EC50 is 8.91 µM.

**Q.** With Cc1ccccc1-c1nc(CN2CCC(C(=O)NCCCN3CCCC3)CC2)c(C)o1 [MLS000095192-01] as the molecule, how does the EC50 [6] read?
**A.** Its EC50 is 14.1 µM.

**Q.** Which EC50 [6] does the source give for CCCCCn1c(=O)[nH]c2cc(C(=O)NCCCN3CCCCC3)ccc2c1=O [MLS000086763-01] here?
**A.** Its EC50 is 10 µM.

**Q.** What does the source list for CCN1CCN(c2ccc(NC(=O)c3cccc(OCc4ccccc4)c3)cc2)CC1 [B5]?
**A.** activity against human M1 muscarinic receptor [17]: showed activities; activity against D1 dopamine receptor [18]: showed activities

**Q.** Which Life cycle stage [3] does the source give for CCOC(=O)c1cc2c(=O)n3ccccc3nc2n(CCCOC)c1=NC(=O)C(C)(C)C [MLS000879011-01] here?
**A.** The Life cycle stage was “entry inhibitors”.

**Q.** For COc1ccc(CCNC(=O)c2cc3c(=O)n4ccccc4nc3n(CCCN3CCOCC3)c2=N)cc1 [MLS001139388-01], which Life cycle stage [3] is on record?
**A.** The Life cycle stage was “entry inhibitors”.

**Q.** Which Life cycle stage [3] does the source give for COc1ccc(CCNC(=O)c2cc3c(=O)n4ccccc4nc3n(C3CCCCC3)c2=N)cc1 [MLS001139315-01] here?
**A.** Its Life cycle stage is “entry inhibitors”.

**Q.** Which EC50 [6] does the source give for Cc1ccccc1-c1nc(CN2CCC(C(=O)NCC3CCCO3)CC2)c(C)o1 (centres unmarked) [MLS000095190-01] here?
**A.** Its EC50 is > 100 µM.

**Q.** With CCC1CCCCN1CCCNC(=O)C1CCN(Cc2nc(-c3ccc(Cl)cc3)oc2C)CC1 (centres unmarked) [MLS000913279-01] as the molecule, how does the EC50 [6] read?
**A.** The EC50 was 1.41 µM.

**Q.** Which results are given for Cc1ccccc1-c1nc(CN2CCC(C(=O)NCCCN3CC(C)CC(C)C3)CC2)c(C)o1 (centres unmarked) [MLS000877128-01]?
**A.** EC50 [6]: 1.26 µM; Permeability [19]: 489.1 ×10⁻⁶ cm/s; Solubility [2]: 53.9 µg/mL (≈ 115 µM); Life cycle stage [3]: Entry

**Q.** Which EC50 [6] does the source give for O=C(NCCCN1CCCCC1)c1ccc2c(=O)n(CCc3ccccc3)c(=O)[nH]c2c1 [MLS000086784-01] here?
**A.** Its EC50 is 6.31 µM.

**Q.** With CCCCCn1c(=O)[nH]c2cc(C(=O)NCCCN3CCC(C)CC3)ccc2c1=O [MLS000876570-01] as the molecule, how does the EC50 [6] read?
**A.** Its EC50 is 4.47 µM.

**Q.** What about the “Microsomal t1/2” value [1] of the same molecule?
**A.** The value was > 30.0 m.

**Q.** And the “half-life (t1/2) in rat microsomes” value [1]?
**A.** The value was “greater than 30 min”.

**Q.** And the Permeability [19]?
**A.** The Permeability was < 30.9 ×10⁻⁶ cm/s.

**Q.** And the Solubility [2]?
**A.** The Solubility was > 59.0 µg/mL.

**Q.** And the Life cycle stage [3]?
**A.** Its Life cycle stage is “Entry”.

**Q.** With CCCCCn1c(=O)[nH]c2cc(C(=O)NCCCN3CCCCC3CC)ccc2c1=O (centres unmarked) [MLS000948303-01] as the molecule, how does the EC50 [6] read?
**A.** The EC50 was 7.08 µM.

**Q.** Which results are given for CCN1CCN(CCCOc2ccc(-c3ccccc3)cc2)CC1 [MLS000049859-01]?
**A.** Microsomal t1/2 [1]: 7.9 m; half-life (t1/2) in rat microsomes [1]: 7.9 min; Permeability [19]: >2183.0 ×10⁻⁶ cm/s; Solubility [2]: > 48.0 µg/mL; Life cycle stage [3]: Entry

**Q.** With N#C/C(=C\Nc1ccc2cn[nH]c2c1)c1nc(-c2ccccc2)cs1 [D2] as the molecule, how does the “inhibitory activity of human tyrosyl-DNA phosphodiesterase 1” value [4] read?
**A.** The value was “showed inhibitory activity”.

**Q.** With Cc1ccc(C)c2nc(SCC(=O)N3CCCc4ccccc43)c(C#N)cc12 [D7] as the molecule, how does the “higher potency at part-2 compared to part-1” value [5] read?
**A.** Its value is 10–50 fold.

**Q.** With Cc1ccccc1-c1nc(CN2CCC(C(=O)NCCN3CCOCC3)CC2)c(C)o1 [MLS000913230-01] as the molecule, how does the EC50 [6] read?
**A.** The EC50 was > 100 µM.
